Screening results as filed in PubChem.
Diaph inh CS: diaphorase inhibitors and chemical oxidizers, primary screen, counter-screen for diaphorase-coupled primary assays, biochemical, uHTS, resorufin fluorescence; diaphorase resazurin-to-resorufin fluorescence, NADH, 16 min; bacterial (C. kluyveri) enzyme, not human; inhibition, % at 20 µM; hit rate 0.69% among 190,000; AID 1217, 2008;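 active = primary screen inhibition at 20 µM above a set limit, cut at about 50% in these data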;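 also: plate controls were DMSO with full reaction for no effect and wells lacking NADH for full effect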
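material = Clostridium kluyveri diaphorase enzyme | amount = 0.14 U/mL diaphorase, enzyme working solution | schedule = incubation 16 min, room temperature | detection = fluorescence of resorufin formed from resazurin, Ex 544/Em 590 nm | benchmarks = positive control minus NADH, DMSO neutral control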
Tb hexokinase: Trypanosoma brucei hexokinase 1 inhibitors, primary screen, biochemical, G6PDH-coupled NADH absorbance, MLSCN library | AID 1430, 2008 | hit rate 0.11% among 220,000 | hexokinase 1 [Trypanosoma brucei] | recombinant TbHK1, G6PDH-coupled NADH A340 | inhibition, % at 10 µM;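 active = inhibition of 50% or more in the single-dose primary screen; inactive = inhibition below 50%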
HKDC1 inh: HKDC1 hexokinase inhibitors, primary screen, biochemical, fluorescence, uHTS. AID 493160, 2011. recombinant HKDC1, G6PDH/diaphorase resazurin coupled fluorescence. hit rate 0.16% among 340,000. inhibition, % at 20 µM;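 active = inhibition above about 35% when tested at 20 µM, limit read from the data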;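 also: plate controls were DMSO wells with enzyme for no effect and DMSO wells lacking enzyme for full effect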
Target sequence (Q2TB90 whole entry, looked up): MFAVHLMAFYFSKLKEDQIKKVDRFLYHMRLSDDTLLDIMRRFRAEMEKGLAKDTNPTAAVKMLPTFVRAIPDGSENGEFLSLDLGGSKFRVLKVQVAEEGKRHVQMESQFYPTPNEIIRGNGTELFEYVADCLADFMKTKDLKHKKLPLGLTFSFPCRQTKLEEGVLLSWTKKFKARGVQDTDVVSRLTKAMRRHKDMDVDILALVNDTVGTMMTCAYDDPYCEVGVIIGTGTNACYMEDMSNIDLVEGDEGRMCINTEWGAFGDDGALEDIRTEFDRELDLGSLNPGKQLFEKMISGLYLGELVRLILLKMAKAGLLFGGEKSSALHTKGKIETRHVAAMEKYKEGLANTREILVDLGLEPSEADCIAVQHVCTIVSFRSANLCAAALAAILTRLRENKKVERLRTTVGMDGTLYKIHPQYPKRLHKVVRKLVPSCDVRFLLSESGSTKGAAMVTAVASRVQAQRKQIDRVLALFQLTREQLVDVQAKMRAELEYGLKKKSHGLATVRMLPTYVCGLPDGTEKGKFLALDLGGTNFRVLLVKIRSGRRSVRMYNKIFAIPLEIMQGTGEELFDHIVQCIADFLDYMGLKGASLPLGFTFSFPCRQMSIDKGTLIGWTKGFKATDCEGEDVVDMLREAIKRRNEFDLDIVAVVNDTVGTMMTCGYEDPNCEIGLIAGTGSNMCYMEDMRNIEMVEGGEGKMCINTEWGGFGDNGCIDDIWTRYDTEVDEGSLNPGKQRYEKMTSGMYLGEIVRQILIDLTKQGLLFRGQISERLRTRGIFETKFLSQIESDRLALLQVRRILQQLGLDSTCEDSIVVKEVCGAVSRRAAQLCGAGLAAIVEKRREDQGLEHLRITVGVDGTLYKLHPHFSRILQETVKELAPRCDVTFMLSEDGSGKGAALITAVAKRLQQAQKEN
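System: Recombinant HKDC1 hexokinase | Amount: HKDC1 at 5 µg/mL | Reagent: Glucose with 1 mM ATP | Doses: Single 20 µM dose | Incubation: Reaction time 90 min, room temperature, protected from light | Signal: Coupled resazurin fluorescence, excitation 525 nm, emission 613 nm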
PfG6PD inh: PfG6PD enzyme inhibitors, primary screen, biochemical, fluorescence intensity, uHTS. glucose-6-phosphate dehydrogenase-6-phosphogluconolactonase (Plasmodium falciparum 3D7). PfGluPho enzyme, NADPH resazurin-diaphorase fluorescence. inhibition, % at 20 µM. hit rate 0.78% among 350,000;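 active = inhibition reaching at least a set limit at 20 µM in the primary screen, cut at about 59% in these data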;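 also: 0% = DMSO wells with substrate and 100% = DMSO wells lacking glucose-6-phosphate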
G6PDH CS: L. mesenteroides G6PDH inhibitors, counter-screen for G6PDH-coupled screening assays, biochemical, Leuconostoc mesenteroides enzyme; inhibition, % at 5 µM; glucose-6-phosphate dehydrogenase [Leuconostoc mesenteroides]; hit rate 0.12% among 200,000; Purified L. mesenteroides G6PDH, diaphorase/resazurin coupled fluorescence, 45 min; in the data active = inhibition above about 50%
PfG6PD confirm: PfG6PD inhibitors, hit retest, confirmation, biochemical, fluorescence intensity, single concentration; shares compounds with PfG6PD inh; inhibition, % at 20 µM; recombinant PfGluPho, NADPH-diaphorase-resazurin fluorescence; AID 504753, 2011; hit rate 34% among 2,400;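 active = inhibition of at least 50% at 20 µM in any single replicate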;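 also: 0% = DMSO with substrate and 100% = DMSO lacking glucose-6-phosphate substrate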
Diaph ctr 10uM: diaphorase inhibitors and chemical oxidizers, confirmation, counter-screen for P. falciparum G6PD inhibitor project, biochemical, fluorescence intensity, 10 µM NADPH. diaphorase-coupled resazurin reduction, NADPH 10 uM. shares compounds with PfG6PD inh. inhibition, % at 20 µM. hit rate 39% among 820;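 active = average inhibition reaching 50% or more with the compound at 20 µM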;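 also: resorufin red fluorescence formed as diaphorase reduces resazurin using NADPH; 0% = DMSO with enzyme and 100% = DMSO without enzyme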
Diaphorase 30uM: diaphorase inhibitors and chemical oxidizers, confirmation, counter-screen for P. falciparum G6PD inhibitor project, biochemical, fluorescence intensity, 30 µM NADPH; shares compounds with PfG6PD inh; Diaphorase/resazurin coupled assay, resorufin fluorescence; inhibition, % at 20 µM; hit rate 29% among 820; AID 504863, 2011;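 active = inhibition averaging 50% or more, tested at 20 µM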;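 also: 0% = DMSO with enzyme and 100% = DMSO wells lacking diaphorase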
* = called active by the depositor; / = no result given. The list is not random: actives were taken first. Their share in the collection is about 1.3%.

SMILES | Diaph inh CS | Tb hexokinase | HKDC1 inh | PfG6PD inh | G6PDH CS | PfG6PD confirm | others
C/C(=N\NC(=O)c1ccc([N+](=O)[O-])cc1)c1c(O)cc(C)oc1=O | 12.2 | -13.7 | -7.3 | -13.6 | 1.4 | /
Cc1cc2ncn(-c3ncccc3[N+](=O)[O-])c2cc1C | / | / | -1.1 | 76.2* | / | -20.7
CNS(=O)(=O)c1cccc(C(=O)OCC(=O)Nc2ccc(OC)cc2[N+](=O)[O-])c1 | 11.2 | -1.1 | -7.0 | 9.5 | 4.2 | /
COc1ccccc1C=NN=C(NN=Cc1ccccc1OC)NN=Cc1ccccc1OC | / | / | -21.1 | 76.6* | / | 29.3
Clc1ccccc1-c1nn2c(Cn3cnc4ccccc43)nnc2s1 | 5.4 | 1.4 | 2.2 | 40.7 | 3.6 | /
COc1cc(OC)c(N(C)C(=O)c2cn(C)c(=O)c3cc(OC)c(OC)cc23)cc1Cl | / | / | 0.3 | 9.5 | / | /
c1ccc(OCc2nnc3sc(-c4cccs4)nn23)cc1 | 6.8 | 7.7 | -8.5 | 85.8* | 5.2 | 33.9
CC1=CC(C)(C)NC(=S)N1c1cccc2ccccc12 | 8.1 | 7.3 | 8.6 | 20.8 | 0.9 | /
COC(=O)c1cc2c(n1S(=O)(=O)c1ccc(C)cc1)C(=O)C(=O)c1[nH]cc(C(=O)OCc3ccccc3)c1-2 | / | / | 22.8 | 77.5* | / | 50.5* | Diaph ctr 10uM=36.5;Diaphorase 30uM=37.0
Clc1ccccc1-c1nnc2sc(-c3ccc4c(c3)OCO4)nn12 | 1.8 | -10.0 | -0.3 | 62.6* | -51.2 | 40.9
COc1ccc([N+](=O)[O-])cc1NC(=O)CSCc1cc(C)cc(C)c1 | 22.9 | -0.5 | -7.7 | 59.3* | -11.1 | 15.6
O=c1c2ccccc2ncn1-c1ccc([N+](=O)[O-])cc1[N+](=O)[O-] | / | / | 6.0 | 0.8 | / | /
CC(C)c1cc(=O)[nH]c(SCC(=O)NC2CCCC2)n1 | / | / | -5.1 | -5.0 | / | /
O=C(c1ccco1)N(Cc1ccc2c(c1)OCO2)Cc1cc2cc3c(cc2[nH]c1=O)OCO3 | / | -12.4 | 8.7 | -11.1 | / | /
COc1ccc(S(=O)(=O)NCC(c2cccnc2)N2CCN(c3ccccc3OC)CC2)cc1C (centres undefined) | 3.3 | 32.9 | -5.8 | -2.5 | 7.2 | /
Cc1cc(C)c(C)c(S(=O)(=O)Nc2ccc3cn[nH]c3c2)c1C | / | / | 1.4 | 91.6* | / | 13.1
CCOC(=O)c1sc(=S)n(-c2cc(OC)ccc2OC)c1N | 13.4 | -9.7 | -15.2 | 78.1* | 2.0 | 45.1
O=c1c2ccccc2sn1-c1ccccc1F | / | / | / | 121.6* | / | 108.9* | Diaph ctr 10uM=-8.4;Diaphorase 30uM=8.2
COc1ccc(/C(O)=C2/C(=O)C(=O)N(CCCN3CCOCC3)C2c2ccc(OC)cc2)cc1 (centres undefined) | / | / | -4.0 | -0.6 | / | /
Nc1nccnc1C(=O)OCC(=O)NNC(=O)c1ccccc1 | / | / | -2.3 | 5.9 | / | /
CCOC(=O)c1sc(=S)n(-c2ccc(Cl)cc2)c1C | 13.0 | -22.5 | 3.9 | -6.1 | 1.7 | /
CCn1nc(C(=O)Nc2cccc(S(=O)(=O)N3CCCC3)c2)c2ccccc2c1=O | / | / | -2.1 | 12.9 | / | /
C=CCNc1nc2c3ccccc3n(C(C)=O)c2s1 | 17.5 | 16.9 | 2.9 | 64.0* | 4.2 | 7.5
O=C1C=CC(=Nc2ccc3c(c2)Cc2cc(F)ccc2-3)O1 | / | / | -0.8 | 60.9* | / | 4.3
CC(=O)NC1C(=O)N(CCc2ccccc2)c2ccc(Br)cc21 (centres undefined) | 14.1 | -7.0 | -2.6 | -2.1 | 5.4 | /
SMILES | Diaph inh CS | Tb hexokinase | HKDC1 inh | PfG6PD inh | G6PDH CS | PfG6PD confirm | others
CC(C)Oc1ccccc1C1CC(=O)Nc2cc3c(cc21)OCO3 (centres undefined) | 22.9 | 0.5 | 15.1 | 80.5* | 2.4 | 39.6
COc1cc2c(cc1NC(=O)CSc1ccc(C)cc1)oc1ccccc12 | 31.1 | -2.2 | 9.2 | 19.9 | 0.6 | /
COc1ccc2c(c1)-c1nc(/N=C/c3c(O)ccc4ccccc34)sc1CC2 | 49.6 | 24.4 | 13.6 | 43.3 | 37.5 | /
CCOC(=O)c1ccc(S(=O)(=O)Nc2cc(S(=O)(=O)N3CCOCC3)ccc2O)cc1 | / | / | -14.2 | 59.9* | / | 9.7
O=C(Cc1cccs1)Nc1cccc(-c2nc3cc4ccccc4cc3[nH]2)c1 | 19.1 | -6.0 | -2.6 | 63.4* | 6.6 | 6.9
Cc1ccc2c(N)c(C(=O)N(c3ccccc3)c3ccccc3)sc2n1 | 17.5 | 1.3 | 2.3 | 1.0 | -3.5 | /
CCOc1ccc(Cl)cc1/C=N/NC(=O)CNC(=O)c1ccccc1 | 8.1 | -13.3 | -4.5 | 117.8* | -2.9 | 91.9* | Diaph ctr 10uM=93.1*;Diaphorase 30uM=84.6*
Cn1sc2ccccc2c1=O | / | / | / | 91.4* | / | 52.0* | Diaph ctr 10uM=-13.1;Diaphorase 30uM=8.3
COc1ccc(NC(=S)NC(NC(=O)CCl)C(Cl)(Cl)Cl)c([N+](=O)[O-])c1 (centres undefined) | 32.4 | -9.1 | 19.4 | 65.4* | 8.3 | 47.6
CC1(OC(=O)CCc2ccccc2)C(=O)C=C2C=C(c3ccc(C#N)cc3)N(C3CC3)C=C2C1=O (centres undefined) | / | -28.9 | 29.9 | 83.2* | / | 48.6
Cc1nc2scc(-c3ccccc3)c2c(=O)n1N=C1C=CC(=O)C=C1 | / | 5.9 | 31.5 | 113.5* | 15.4 | 111.5* | Diaph ctr 10uM=95.4*;Diaphorase 30uM=89.0*
O=C(NNC(=S)NC(=O)c1ccccc1[N+](=O)[O-])c1ccccc1[N+](=O)[O-] | 8.1 | -7.7 | -14.0 | -19.9 | 9.8 | /
Cc1ccc(-n2nnnc2C(Cl)(Cl)c2nnnn2-c2ccc(C)cc2)cc1 | 29.0 | -2.6 | 14.0 | 71.6* | 0.0 | 43.4
Cn1cccc1C(=O)OCC(=O)Nc1ccc2c(c1)OCCO2 | / | / | -3.0 | -9.2 | / | /
CCc1cc(-c2n[nH]c(C)c2-c2ccccc2Cl)c(O)cc1OC | / | / | 3.6 | 98.0* | / | 51.3* | Diaph ctr 10uM=55.0*;Diaphorase 30uM=34.2
O=C(O)c1cc2nc(-c3ccccc3)cc(C(F)(F)F)n2n1 | -2.0 | -4.9 | -0.1 | 4.5 | 1.0 | /
Cc1cccc(OCC(=O)NCC(=O)N/N=C/c2cc(Br)ccc2OCc2ccccc2)c1 | 21.6 | 26.0 | -4.9 | 18.6 | -3.5 | /
CN(C)S(=O)(=O)c1cccc(NC(=O)c2ccc3nccnc3c2)c1 | / | -10.3 | -4.0 | 2.1 | / | /
